Among the data in PMC1316110 (Nucleic Acids Research, 2005) are Km and IC50 values, retold here.

Experiment [1] deals with T1, MtuLigA (Mycobacterium tuberculosis, UniProt P9WNV1). Nature of the experiment: Mode of inhibition, Michaelis-Menten / Lineweaver-Burk kinetics. The format is biochemical, M.tuberculosis. As to conditions: read-out: Km for NAD^+; absence of the inhibitor, 10% Me2SO. The method, boiled down:
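Full-length recombinant MtuLigA (2 ng), 50 mM Tris–HCl pH 8.0, 5 mM DTT, 10 mM MgCl2, 10% Me2SO, 5′-32P-labelled nicked 40 bp duplex at 0.85 µM (saturating), NAD+ 0–50 µM, compound 0–250 or 0–450 µM; 1 h, 25°C. Ligation rate from gel scanning; Michaelis–Menten fit. Ki from apparent Km versus compound concentration. Mode from Lineweaver–Burk linear regression.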

Experiment [2] addresses T2, T4 DNA ligase (Enterobacteria phage T4, UniProt P00970).
T2 sequence (P00970 1-487): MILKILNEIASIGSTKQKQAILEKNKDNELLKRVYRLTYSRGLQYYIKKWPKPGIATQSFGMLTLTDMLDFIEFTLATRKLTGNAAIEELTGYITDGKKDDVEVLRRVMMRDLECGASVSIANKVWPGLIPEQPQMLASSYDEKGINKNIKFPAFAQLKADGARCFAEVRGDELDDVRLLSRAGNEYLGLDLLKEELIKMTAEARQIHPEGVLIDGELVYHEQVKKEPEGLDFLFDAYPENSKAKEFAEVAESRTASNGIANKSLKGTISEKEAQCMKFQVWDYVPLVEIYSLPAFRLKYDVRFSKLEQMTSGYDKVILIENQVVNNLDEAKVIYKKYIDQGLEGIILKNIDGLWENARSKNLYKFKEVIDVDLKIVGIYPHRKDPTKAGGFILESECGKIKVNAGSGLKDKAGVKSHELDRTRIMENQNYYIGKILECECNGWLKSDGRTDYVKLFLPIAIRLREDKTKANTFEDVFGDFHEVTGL
Nature of the experiment: In vitro ligase inhibition assay, 32P-labeled nicked 40 bp DNA substrate. The format is biochemical, bacteriophage T4. Particulars: read-out: IC50 T4Lig; 66 µM ATP, 10% Me2SO.

Experiment [3] addresses T1, MtuLigA. The format is biochemical, M.tuberculosis. Particulars: read-out: IC50 MtuLigA; 50 µM NAD+, 10% Me2SO, 1 h at 25°C.

With `NC(=O)c1ccc[n+]([C@@H]2O[C@H](COP(=O)([O-])OP(=O)(O)OC[C@H]3O[C@@H](n4cnc5c(N)ncnc54)[C@H](O)[C@@H]3O)[C@@H](O)[C@H]2O)c1` [NAD], the Km in experiment [1] worked out at 1.56 µM. Take Chloroquine [Compound 6]: the IC50 was found to be 3 ± 0.2 µM in experiment [2] and 5 ± 0.3 µM in experiment [3].

Turning to Doxorubicin [Compound 7], the IC50 in experiment [2] is 1600 ± 15 µM.

One may read the Km as the substrate concentration at which the rate is half of its maximum. One may read the IC50 as the midpoint of a concentration-inhibition curve.
